Series [1] deals with Pseudomonas aeruginosa. The experiment in a line: Synergistic antibacterial activity against Pseudomonas aeruginosa ATCC 27853 at 35:1 compound to doxycycline ratio after 48 hrs by resazurin dye based microdilution broth checkerboard method. In kind it is functional. The following applies: ATCC 27853, 48 h. The method in brief:
(§1)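 Microdilution broth checkerboard of the compound combined with doxycycline, using the resazurin broth method (48 h, 37 °C, blue = no growth). ΣFIC = C_A/MIC_A + C_B/MIC_B, taken at the growth–no growth interface wells; ΣFIC below 0.5 is scored as synergy. MBC for the fixed-ratio combinations read as the 4 h resazurin endpoint.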

In another series the test system is Staphylococcus aureus. Kind of series: Synergistic bactericidal activity against Staphylococcus aureus ATCC 25923 at 2:1 compound to doxycycline ratio after 48 hrs by resazurin dye based microdilution broth checkerboard method. The series is classed as functional. The note with it: ATCC 25923, 48 h, read-out: MBC99.9. The method in brief:
(§2)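 Checkerboard broth microdilution of drug pairs in tryptic soy broth on mid-log cultures (OD 0.5), 48 h at 37 °C. Growth read by resazurin (pink growth, blue no growth). MBC is blue retained over 4 h, CFU plating where needed. ΣFIC = C_A/MIC_A + C_B/MIC_B, taken at the growth/no-growth interface wells; ΣFIC <0.5 counts as synergy.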

In the next series the test system is Klebsiella pneumoniae. The experiment in a line: Synergistic bactericidal activity against Klebsiella pneumoniae ATCC 8047 at 2:1 compound to doxycycline ratio after 48 hrs by resazurin dye based microdilution broth checkerboard method. In kind it is functional. The note with it: ATCC 8047, 48 h, read-out: MBC99.9. The method in brief:
as §2

Series [2] has as its system Pseudomonas aeruginosa. Kind of series: Synergistic bactericidal activity against Pseudomonas aeruginosa ATCC 27853 at 60:1 compound to doxycycline ratio after 48 hrs by resazurin dye based microdilution broth checkerboard method. The following applies: ATCC 27853, 48 h, read-out: MBC99.9. The series is classed as functional. In a few lines: as §2
In series [3] the test system is Acinetobacter baumannii. The experiment in a line: Synergistic antibacterial activity against multidrug-resistant Acinetobacter baumannii ATCC […] at 2:1 compound to doxycycline ratio after 48 hrs by resazurin dye based microdilution broth checkerboard method. In kind it is functional. The note with it: ATCC BAA 18002, 48 h. In a few lines: as §1
Series [4] relates to Acinetobacter baumannii. The experiment in a line: Potentiation of doxycycline-induced antimicrobial activity against Acinetobacter baumannii ATCC 19606 at 0.40 ug/ml in presence of 0.025 ug/ml doxycycline by microdilution broth checkerboard method. The series is classed as functional, ATCC 19606 = CIP 70.34 = JCM 6841. In a few lines: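 A. baumannii ATCC 19606 in a broth microdilution checkerboard with doxycycline, 96 concentration combinations. ΣFIC = C_A/MIC_A + C_B/MIC_B, taken for wells at the growth/no-growth interface; ΣFIC <0.5 counts as synergy.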

Series [5] relates to Escherichia coli. The experiment in a line: Growth inhibition of Escherichia coli ATCC 10798 after 48 hrs by resazurin dye based microdilution method. In kind it is functional. The following applies: ATCC 10798, 48 h. In a few lines:
(§3)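 Broth microdilution in tryptic soy broth. Mid-log cultures (OD600 0.5) treated with serial dilutions from a DMSO stock (1 mg per 100 μL) for 48 h at 37 °C. Resazurin (stock 0.02%) then added for 1 h at 37 °C. MIC is the lowest concentration staying blue; MBC is blue retained over 4 h (99.9% kill), with CFU plating when needed.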

Series [6] in a line: Half life in Sprague-Dawley rat liver microsomes at 500 ng/ml by LC/MS analysis. In kind it is ADME, microsome. In a few lines:
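Pooled Sprague-Dawley rat liver microsomes at 1 mg/mL protein in 100 mM phosphate, pH 7.4. Compound at 500 ng/mL final; verapamil as positive control. Pre-equilibrated 5 min at 37 °C, then 1 mM NADPH added. Triplicate samples at 0, 5, 10, 20, 30, 45 and 60 min, quenched in 4 volumes of cold methanol, analysed by LC-MS.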

Series [7] concerns Pseudomonas aeruginosa. Kind of series: Bactericidal activity against Pseudomonas aeruginosa ATCC 27853 after 48 hrs by resazurin dye based microdilution method. In kind it is functional. The following applies: ATCC 27853, 48 h, read-out: MBC99.9. The method in brief:
as §3

Series [8] deals with Acinetobacter baumannii. The experiment in a line: Synergistic antibacterial activity against Acinetobacter baumannii ATCC 19606 at 60:1 compound to doxycycline ratio after 48 hrs by resazurin dye based microdilution broth checkerboard method. In kind it is functional. The following applies: ATCC 19606 = CIP 70.34 = JCM 6841, 48 h. In a few lines:
as §2

Series [9] has as its system Escherichia coli. The experiment in a line: Synergistic antibacterial activity against Escherichia coli ATCC 10798 at 35:1 compound to doxycycline ratio after 48 hrs by resazurin dye based microdilution broth checkerboard method. The series is classed as functional. The note with it: ATCC 10798, 48 h. In a few lines: as §2
In series [10] the test system is Pseudomonas aeruginosa. Kind of series: Synergistic bactericidal activity against Pseudomonas aeruginosa ATCC 27853 at 2:1 compound to doxycycline ratio after 48 hrs by resazurin dye based microdilution broth checkerboard method. In kind it is functional. The following applies: ATCC 27853, 48 h, read-out: MBC99.9. In a few lines: as §2
In series [11] the test system is Acinetobacter baumannii. Kind of series: Synergistic antibacterial activity against multidrug-resistant Acinetobacter baumannii ATCC […] at 35:1 compound to doxycycline ratio after 48 hrs by resazurin dye based microdilution broth checkerboard method. In kind it is functional. The following applies: ATCC BAA 18002, 48 h. The method in brief:
as §1

Values after ≈ are worked out from the molar mass of the structure shown. Bounds are passed on as bounds.

As for `C=C[C@]1(C)C[C@@H](OC(=O)CSC(C)(C)CNC(=O)[C@H](N)C(C)C)[C@]2(C)[C@H](C)CC[C@]3(CC[C@@H](O)[C@H]32)[C@@H](C)[C@@H]1O`, the MIC in the series with Pseudomonas aeruginosa [1] is 12.5 µg/mL; in the series with Acinetobacter baumannii [3] it was 1.56 µg/mL; with Escherichia coli [5] it was 3.13 µg/mL (≈ 5.52 µM); with Acinetobacter baumannii [8] it was 0.5 µg/mL; in the series on Escherichia coli [9] it was 0.25 µg/mL; in the series with Acinetobacter baumannii [11], 1.56 µg/mL. Also, the MBC was 25 µg/mL with Staphylococcus aureus; 1.56 µg/mL with Klebsiella pneumoniae; 25 µg/mL with Pseudomonas aeruginosa [2]; greater than 25 µg/mL with Pseudomonas aeruginosa [7]; 12.5 µg/mL in the series on Pseudomonas aeruginosa [10]. The “fractional inhibitory concentration index (FICI)” value in the series with Acinetobacter baumannii [4] was found to be 0.19. Further, in [6], the t1/2 was greater than 1 h.

Values taken from ChEMBL document CHEMBL4177542, “A New Combination of a Pleuromutilin Derivative and Doxycycline for Treatment of Multidrug-Resistant Acinetobacter baumannii” (J Med Chem, 2017).
